Assay results from paper PMC9080015 (RSC Advances, 2018).

Assays:
[1] = biological target: T1, CYP1A1 (Homo sapiens, UniProt P04798); assay: EROD assay, recombinant human CYP1A1 inhibition; assay type: biochemical
T1 sequence (P04798 1-512): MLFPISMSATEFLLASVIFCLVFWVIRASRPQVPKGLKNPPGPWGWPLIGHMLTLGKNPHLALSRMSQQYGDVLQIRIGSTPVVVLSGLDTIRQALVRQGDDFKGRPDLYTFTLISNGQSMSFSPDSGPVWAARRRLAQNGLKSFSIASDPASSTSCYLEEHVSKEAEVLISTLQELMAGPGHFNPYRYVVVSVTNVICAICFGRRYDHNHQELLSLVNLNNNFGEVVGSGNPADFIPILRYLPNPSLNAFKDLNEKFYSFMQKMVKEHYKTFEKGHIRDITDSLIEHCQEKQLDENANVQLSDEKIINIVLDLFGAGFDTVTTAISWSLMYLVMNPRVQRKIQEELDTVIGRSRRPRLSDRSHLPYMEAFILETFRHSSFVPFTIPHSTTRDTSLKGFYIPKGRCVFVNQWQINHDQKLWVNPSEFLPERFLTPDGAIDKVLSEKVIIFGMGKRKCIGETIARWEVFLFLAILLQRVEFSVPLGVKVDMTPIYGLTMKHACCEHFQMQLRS
Method in brief: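 Supersomes with P450 reductase. Test compound is taken from 10 mM DMSO stock into Tris–HCl pH 7.4 (final DMSO <1% v/v), at several concentrations. Methanol stop. Resorufin fluorescence read at ex 544/em 590 nm. IC50 from nonlinear regression, log(inhibitor) vs normalized response, variable slope.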

[2] = system: CYP1A2; details: read-out: IC50 CYP1A2; recombinant human enzyme; cited from earlier work
[3] = system: CYP1A1; details: read-out: IC50 CYP1A1; cited from earlier work
[4] = biological target: T2, recombinant human CYP1B1 (Homo sapiens, UniProt Q16678); assay: EROD assay, recombinant human CYP1B1 inhibition; assay type: biochemical; details: selectivity for CYP1B1 over CYP1A1
T2 sequence (Q16678 1-543): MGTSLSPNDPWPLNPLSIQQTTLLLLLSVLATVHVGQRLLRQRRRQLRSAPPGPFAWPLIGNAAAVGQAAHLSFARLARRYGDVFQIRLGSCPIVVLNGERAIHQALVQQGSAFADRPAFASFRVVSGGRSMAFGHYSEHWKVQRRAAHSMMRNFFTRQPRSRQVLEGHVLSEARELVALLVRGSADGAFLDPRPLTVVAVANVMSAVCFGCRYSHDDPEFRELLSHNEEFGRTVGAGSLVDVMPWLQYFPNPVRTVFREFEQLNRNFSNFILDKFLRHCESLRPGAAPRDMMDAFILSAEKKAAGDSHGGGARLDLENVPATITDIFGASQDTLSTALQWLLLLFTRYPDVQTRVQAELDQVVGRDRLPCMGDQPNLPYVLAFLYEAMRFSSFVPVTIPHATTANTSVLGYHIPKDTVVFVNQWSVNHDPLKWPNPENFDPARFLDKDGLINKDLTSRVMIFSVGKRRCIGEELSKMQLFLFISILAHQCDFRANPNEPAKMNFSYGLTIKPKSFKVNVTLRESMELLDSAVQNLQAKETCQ

[5] = system: MCF-7/1B1 cells; assay type: cell-based, human
Method in brief: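 MCF-7/1B1 cells were made by incubating parental MCF-7 with 10 nM TCDD for five days, then seeded at about 3000 cells/well in RPMI 1640/10% FBS for 24 h. Screen: 20 μM docetaxel alone or with 10 μM test compound. […] MTT read at 490 nm. Non-linear regression fit; mean ± SD of three independent measurements; Student's t test.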

[6] = system: parental MCF-7 cells; assay: MTT anti-proliferation assay in parental MCF-7 cells; assay type: cell-based; details: Homo sapiens, MCF7, read-out: IC50 of docetaxel in parental MCF-7 cells
Method in brief: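 Parental MCF-7 cells were grown in RPMI 1640 with 10% FBS at 37 °C and 5% CO2. About 3000 cells/well were seeded and left 24 h, then exposed to six docetaxel concentrations. MTT read-out was absorbance at 490 nm. IC50 came from non-linear regression (log inhibitor vs normalized response, variable slope).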

O=c1cc(-c2ccccc2)oc2c1ccc1ccccc12 [ANF, α-Naphthoflavone]
IC50 [1]: 62.8 nM
IC50 [3]: 60 nM

COc1cc2c(=O)cc(-c3cccc(Br)c3)[nH]c2c2c(OC)cccc12 [Compound 5e, 2-(3-Bromophenyl)-6,10-dimethoxybenzo[h]quinolin-4(1H)-one]
IC50 ratio 1A1/1B1 [4]: 5.5
antiproliferative activity of the compound alone ([5]; MCF-7/1B1 cells, varying concentrations, no docetaxel): a significant antiproliferative activity was not observed

CC(=O)O[C@@]12CO[C@@H]1C[C@H](O)[C@@]1(C)C(=O)[C@H](O)C3=C(C)[C@@H](OC(=O)[C@H](O)[C@@H](NC(=O)OC(C)(C)C)c4ccccc4)C[C@@](O)([C@@H](OC(=O)c4ccccc4)[C@H]21)C3(C)C [docetaxel, reference compound]
fold resistance of MCF-7/1B1 cells to docetaxel versus parental MCF-7 cells [5]: 5 fold
IC50 [6]: 29.5 µM
